In ChEMBL document CHEMBL1123655, “Synthesis, cell growth inhibition, and antitumor screening of 2-(p-n-butylanilino)purines and their nucleoside analogues” (J Med Chem, 1987):
Blank lines part the entries; values can stand above or below the compound they belong to.

Experiments:
HeLa [1] = assay: Effect on DNA synthesis by HeLa cells was determined by the percentage inhibition of [3H]- thymidine incorporation after 3h at 100 uM; format: functional; conditions: Homo sapiens
In short: (§1)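 Exponentially growing HeLa S3 cells (7×10^5 cells/mL, suspension) exposed to compound at 100 μM in Me2SO, or Me2SO alone, at 37 °C. After 3 h, [methyl-3H]thymidine added to 1 μCi/mL. After 30 min, quenched with cold PBS, pelleted, alkali hydrolysed (1 M NaOH, 65 °C, 1 h), TCA/pyrophosphate precipitated and filtered. Alkali-stable acid-insoluble counts give % inhibition versus solvent control.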

HeLa [2] = assay: Compound (at a concentration of 100 uM) was evaluated for the effect on DNA synthesis by HeLa cells in culture and the percentage inhibition of [3H]- thymidine incorporation after 3h of addition was reported.; format: functional; conditions: Homo sapiens; in short: as §1
HeLa [3] = assay: Compound was evaluated for the effect on DNA synthesis by HeLa cells in culture and the inhibition of [3H]- thymidine incorporation after 3h of addition; format: functional, cell-based; conditions: Homo sapiens
In short: (§2)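 IC50 for [methyl-3H]thymidine incorporation into DNA of exponentially growing HeLa S3 suspension cells (7×10^5 cells/mL). Compounds in Me2SO, or Me2SO control, incubated 3 h at 37 °C, then label added at 1 μCi/mL for 30 min. Alkali-stable, acid-precipitable counts measured after NaOH (65 °C, 1 h) and TCA/pyrophosphate filtration.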

HeLa [4] = assay: Effect on DNA synthesis by HeLa cells was determined by the percentage inhibition of [3H]- thymidine incorporation after 3h; format: functional, cell-based; conditions: Homo sapiens
HeLa [5] = assay: Compound was evaluated for the effect on growth and macromolecule synthesis by HeLa cells and the cell growth inhibition; format: functional, cell-based; conditions: Homo sapiens
In short: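 HeLa S3 cells (ca. 2.5×10^4 cells/mL), exponentially growing in Joklik's modified medium with 3.5% calf and 3.5% fetal bovine serum, preincubated 3 h at 37 °C in spinner flasks. Compound in Me2SO or solvent added, and cells counted at t=0 and after 72 h. IC50 derived from % growth inhibition.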

HeLa [6] = assay: Effect on growth and macromolecule synthesis by HeLa cells was determined as the percentage inhibition of [3H]- leucine incorporation after 3h of addition at 100 uM; format: functional; conditions: Homo sapiens
HeLa [7] = assay: Compound (at a concentration of 100 uM) was evaluated for the effect on growth and macromolecule synthesis by HeLa cells and the percentage inhibition of [3H]- leucine incorporation after 3h of addition; format: functional; conditions: Homo sapiens
HeLa [8] = assay: Percent inhibition against [3H]uridine incorporation into DNA of HeLa cell after 45 mins of treatment; format: functional, Homo sapiens
In short: (§3)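 Exponentially growing HeLa S3 cells (7×10^5 cells/mL) treated with compound in Me2SO (100 μM, or 10 μM where stated), or Me2SO alone, for 3 h at 37 °C. [5,6-3H]uridine then added to 1 μCi/mL for 45 min. DNA: counts remaining acid-precipitable after 1 M NaOH at 60 °C, 1 h. RNA: total TCA-precipitable counts minus the DNA counts.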

HeLa [9] = assay: Percent inhibition against [3H]uridine incorporation into RNA of HeLa cell after 45 mins of treatment; format: functional, Homo sapiens; in short: as §3
HeLa [10] = assay: Compound was evaluated for the effect on [3H]- Uridine incorporation by HeLa cells and percentage inhibition into DNA; format: functional, Homo sapiens
In short: (§4)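 HeLa S3 cells grown in suspension, exponential phase (7 × 10^5 cells/mL), given compound in Me2SO (Me2SO alone for controls) for 3 h at 37 °C, then [5,6-3H]uridine to 1 μCi/mL for 45 min. DNA: alkali-stable, TCA-precipitable counts after 1 M NaOH at 60 °C for 1 h. RNA: total acid-precipitable nucleic acid minus DNA counts. Percent inhibition relative to control.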

HeLa [11] = assay: Compound was evaluated for the effect on [3H]- Uridine incorporation by HeLa cells and percentage inhibition into RNA; format: functional, Homo sapiens; in short: as §4
HeLa [12] = assay: Effect on DNA synthesis by HeLa cells was determined by the percentage inhibition of [3H]- thymidine incorporation after 3h at 200 uM; format: functional, Homo sapiens
In short: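 HeLa S3 cells in exponential suspension culture (7×10^5 cells/mL) treated at 200 μM in Me2SO, or Me2SO alone, at 37 °C. After 3 h, [methyl-3H]thymidine added to 1 μCi/mL for 30 min. Cells were then pelleted, NaOH hydrolysed at 65 °C, and TCA precipitated onto filters. Alkali-stable acid-precipitable radioactivity gives % inhibition against solvent control.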

HeLa [13] = assay: Effect on DNA synthesis by HeLa cells was determined by the inhibition of [3H]- thymidine incorporation after 3h of addition; format: functional, cell-based; conditions: Homo sapiens; in short: as §2
HeLa [14] = assay: Percent inhibition against [3H]-Uridine incorporation into DNA of HeLa cell after 45 mins of treatment at 100 uM; format: functional; conditions: Homo sapiens; in short: as §3
HeLa [15] = assay: Percent inhibition against [3H]-Uridine incorporation into RNA of HeLa cell after 45 mins of treatment at 100 uM; format: functional; conditions: Homo sapiens; in short: as §3
HeLa [16] = assay: Compound was evaluated for the effect on DNA synthesis by HeLa cells in culture and the percentage inhibition of [3H]- thymidine incorporation after 3h of addition was reported at 100 uM; format: functional; conditions: Homo sapiens; in short: as §1
HeLa [17] = assay: Percent inhibition against [3H]uridine incorporation into RNA of HeLa cell after 45 mins of treatment at 10 uM; format: functional; conditions: Homo sapiens; in short: as §3

- IC50 (HeLa [3]): 30 µM
Compound: CCCCc1ccc(Nc2nc(OC)c3[nH]cnc3n2)cc1
- inhibition at 100 µM (HeLa [2]): 80%

- IC50 (HeLa [5]): 40 µM
- IC50 (HeLa [3]): 23 µM
Compound: CCCCc1ccc(Nc2nc(N)c3[nH]cnc3n2)cc1
- inhibition at 100 µM (HeLa [7]): 47%
- inhibition at 100 µM (HeLa [2]): 92%
- Inhibition (HeLa [8]): 93%
- Inhibition (HeLa [9]): 87%

- IC50 (HeLa [4]): 38 µM
Compound: CCCCc1ccc(Nc2nc(O)c3ncn(COCCO)c3n2)cc1
- inhibition at 100 µM (HeLa [1]): 81%

- IC50 (HeLa [3]): 52 µM
Compound: Oc1[nH]c(Nc2ccc3c(c2)CCC3)nc2ncnc1-2
- inhibition at 100 µM (HeLa [2]): 79%

- IC50 (HeLa [3]): 32 µM
Compound: CCCCc1ccc(Nc2nc(SC)c3[nH]cnc3n2)cc1
- inhibition at 100 µM (HeLa [2]): 72%

- IC50 (HeLa [4]): 4.8 µM
Compound: CCCCc1ccc(Nc2ncc3ncn(COCCO)c3n2)cc1
- inhibition at 100 µM (HeLa [1]): 97%

- IC50 (HeLa [4]): 8.5 µM
Compound: CCCCc1ccc(Nc2nc(N)c3ncn(COCCO)c3n2)cc1
- inhibition at 100 µM (HeLa [1]): 97%

- IC50 (HeLa [3]): 40 µM
Compound: CCCCc1ccc(Nc2nc(S)c3[nH]cnc3n2)cc1
- inhibition at 100 µM (HeLa [2]): 94%

- IC50 (HeLa [3]): 35 µM
Compound: CCCCc1ccc(Nc2nc(Cl)c3[nH]cnc3n2)cc1
- inhibition at 100 µM (HeLa [16]): 99%

Second part, the compound before the results:

Compound: CCCCc1ccc(Nc2nc(S)c3ncn(COCCO)c3n2)cc1
- inhibition at 100 µM (HeLa [1]): 87%

Compound: CCCCc1ccc(Nc2nc(S)c3ncn([C@@H]4C[C@@H](O)[C@H](CO)O4)c3n2)cc1
- inhibition at 100 µM (HeLa [1]): 63%

Compound: CCCCc1ccc(Nc2nc(OC)c3ncn(COCCO)c3n2)cc1
- inhibition at 100 µM (HeLa [1]): 80%

Compound: CCCCc1ccc(Nc2ncc3ncn([C@@H]4C[C@@H](O)[C@H](CO)O4)c3n2)cc1
- IC50 (HeLa [4]): 4.8 µM
- IC50 (HeLa [5]): 5 µM
- inhibition at 100 µM (HeLa [1]): 97%
- inhibition at 100 µM (HeLa [6]): 58%

Compound: CCCCc1ccc(Nc2nc(Cl)c3ncn(COCCO)c3n2)cc1
- IC50 (HeLa [4]): 9 µM
- inhibition at 100 µM (HeLa [1]): 99%

Compound: C[C@@]1(CO)[C@H](O)CC[C@@]2(C)[C@H]1CC[C@H]1C[C@@H]3C[C@@]12CC[C@]3(O)CO [APHIDICOLIN]
- Inhibition (HeLa [10]): 84%
- Inhibition (HeLa [11]): 0%

Compound: CCCCc1ccc(Nc2nc3c(ncn3[C@@H]3C[C@@H](O)[C@H](CO)O3)c(=O)[nH]2)cc1 (stereo in doubt; 11)
- Inhibition (HeLa [12]): 53%

Compound: CCCCc1ccc(Nc2nc3c(ncn3[C@@H]3C[C@@H](O)[C@H](CO)O3)c(=O)[nH]2)cc1
- IC50 (HeLa [13]): 37 µM
- IC50 (HeLa [5]): 25 µM
- inhibition at 100 µM (HeLa [1]): 86%
- inhibition at 100 µM (HeLa [6]): 7%
- inhibition at 100 µM (HeLa [14]): 91%
- inhibition at 100 µM (HeLa [15]): 91%

Compound: CCCCc1ccc(Nc2nc(O)c3[nH]cnc3n2)cc1
- inhibition at 100 µM (HeLa [7]): 13%
- IC50 (HeLa [5]): 65 µM
- inhibition at 100 µM (HeLa [16]): 63%
- Inhibition (HeLa [8]): 76%
- Inhibition (HeLa [9]): 76%
- IC50 (HeLa [3]): 69 µM

Compound: CCCCc1ccc(Nc2nc3c(ncn3[C@@H]3C[C@@H](O)[C@H](CO)O3)c(=O)[nH]2)cc1 (stereo in doubt; 12)
- inhibition at 200 µM (HeLa [12]; Homo sapiens, HeLa, 3 h): 46%

Compound: CCc1cc(Nc2nc(O)c3[nH]cnc3n2)ccc1C
- inhibition at 100 µM (HeLa [2]): 44%

Compound: CCCCc1ccc(Nc2nc3c(ncn3[C@H]3O[C@@H](CO)[C@H](O)[C@@H]3O)c(=O)[nH]2)cc1 (stereo in doubt; 13)
- Inhibition (HeLa [12]): 75%

Compound: CCCCc1ccc(Nc2nc(Cl)c3ncn([C@@H]4C[C@@H](O)[C@H](CO)O4)c3n2)cc1
- IC50 (HeLa [4]): 11 µM
- IC50 (HeLa [5]): 10.3 µM
- inhibition at 100 µM (HeLa [1]): 97%
- inhibition at 100 µM (HeLa [6]): 87%

Compound: CCCCc1ccc(Nc2nc(N)c3ncn([C@@H]4C[C@@H](O)[C@H](CO)O4)c3n2)cc1
- IC50 (HeLa [4]): 1 µM
- IC50 (HeLa [5]): 1.4 µM
- inhibition at 100 µM (HeLa [1]): 96%
- inhibition at 100 µM (HeLa [6]): 56%
- Inhibition (HeLa [8]): 81%
- inhibition at 10 µM (HeLa [17]): 73%

Compound: CCCCc1ccc(Nc2nc3ncnc-3c[nH]2)cc1
- inhibition at 100 µM (HeLa [2]): 78%
- IC50 (HeLa [3]): 47 µM

Compound: CCCCc1ccc(Nc2nc3c(ncn3[C@H]3O[C@@H](CO)[C@H](O)[C@@H]3O)c(=O)[nH]2)cc1 (stereo in doubt; 14)
- Inhibition (HeLa [12]): 38%
